Experimental findings from ChEMBL document CHEMBL2331342, “Synthesis, in vitro antiplatelet activity and molecular modelling studies of 10-substituted 2-(1-piperazinyl)pyrimido[1,2-a]benzimidazol-4(10H)-ones” (Eur J Med Chem, 2013) are described below.

Holding throughout (assay type): functional, cell-free
The nature of test [1]: Antiplatelet activity against collagen A23187-induced platelet aggregation in human plasma preincubated for 2 mins before addition of inducer by turbidimetric method. The method in brief:
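Human PRP from citrated blood of healthy volunteers (9:1 with 130 mM trisodium citrate, spun 100 g 30 min). Preincubated with compound or DMSO 37 °C 2 min, then A23187 added (final 20.0 μM). Born turbidimetric aggregometry; light transmission at 3 min. At least five concentrations; IC50 from inhibition–concentration curve versus solvent control, mean ±SD of at least five platelet batches.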

Test [2] in a line: Antiplatelet activity against collagen collagen-induced platelet aggregation in human plasma preincubated for 2 mins before addition of inducer by turbidimetric method. Put shortly:
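Platelet-rich plasma prepared from healthy volunteers' blood in 130 mM trisodium citrate (9:1), centrifuged 100 g, 30 min. After 2 min at 37 °C with compound or DMSO, bovine tendon collagen added (final 5.0 μg/mL). Born turbidimetric method, light transmission at 3 min. IC50 derived from inhibition–concentration curve (≥5 concentrations) relative to solvent control; mean ±SD, ≥5 platelet batches.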

Test [3] is described as follows: Antiplatelet activity against collagen ADP-induced platelet aggregation in human plasma preincubated for 2 mins before addition of inducer by turbidimetric method. The method in brief:
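Citrated PRP (blood:130 mM trisodium citrate 9:1, centrifuged 100 g for 30 min) from healthy human donors. Compound or DMSO preincubation at 37 °C for 2 min before ADP (final 5.0 μM). Turbidimetric (Born) read of light transmission after 3 min. IC50 from ≥5-concentration inhibition curve against solvent control; mean ±SD over at least five platelet batches.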

The term IC50 denotes the midpoint of a concentration-inhibition curve. High values mean a need for much substance, low ones inhibition by little substance. In the case of `O=c1cc(N2CCNCC2)nc2n(Cc3ccncc3)c3ccccc3n12`, the concentration for half-maximal inhibition (IC50) came to 32 µM in test [1], 21 µM in test [2] and 15 µM in test [3].

Take `O=c1cc(N2CCNCC2)nc2oc3ccc(Cl)cc3n12`: the IC50 was determined as 13 µM in test [1], 8.8 µM in test [2] and 3.6 µM in test [3].

Regarding `CCn1c2ccccc2n2c(=O)cc(N3CCNCC3)nc12`, the results for the IC50 in test [1], in test [2] and in test [3] were 206 µM, 55 µM and 127 µM, respectively.

On to `CC(=O)Oc1ccccc1C(=O)O` [ASPIRIN], for which the IC50 in test [1] is more than 1000 µM; in test [2], 183 µM; in test [3], more than 1000 µM.

`O=c1cc(N2CCNCC2)nc2n(Cc3cccnc3)c3ccccc3n12`: the 50% inhibitory concentration (IC50) in test [1] is 23 µM; in test [2] it was 9 µM; in test [3] it was 15 µM.

`CC(c1ccccc1)n1c2ccccc2n2c(=O)cc(N3CCNCC3)nc12` (stereo not drawn): the concentration for half-maximal inhibition (IC50) came out at 175 µM in test [1], 172 µM in test [2] and 163 µM in test [3].

In the case of `O=C1CCc2cc(OCCCCc3nnnn3C3CCCCC3)ccc2N1` [CILOSTAZOL], the results for the 50% inhibitory concentration (IC50) in test [1], in test [2] and in test [3] were 109 µM, 40 µM and 73 µM, respectively.

On to `CSCn1c2ccccc2n2c(=O)cc(N3CCNCC3)nc12`, for which the IC50 was 60 µM in test [1], 31 µM in test [2] and 26 µM in test [3].

For the molecule `COc1c(C)cnc(Cn2c3ccccc3n3c(=O)cc(N4CCNCC4)nc23)c1C`, the results for the half-inhibitory concentration (IC50) in test [1], in test [2] and in test [3] were 56 µM, 49 µM and 33 µM, respectively.

For `CCN(CC)c1cc(=O)n2c3ccccc3n(CC)c2n1`, the IC50 in test [1] is more than 1000 µM; in test [2] it was 75 µM; in test [3], more than 1000 µM.

For the molecule `Cc1[nH]c(=O)c(C#N)cc1-c1ccncc1` [MILRINONE], the IC50 was found to be 14 µM in test [1], 12 µM in test [2] and 11 µM in test [3].

`CCCn1c2ccccc2n2c(=O)cc(N3CCNCC3)nc12`: the IC50 came to 50 µM in test [1], 50 µM in test [2] and 62 µM in test [3].

With `O=c1cc(N2CCNCC2)nc2n(Cc3ccccc3)c3ccccc3n12`, the 50% inhibitory concentration (IC50) in test [1] was 143 µM; in test [2], 27 µM; in test [3], 90 µM.

Take `CN(C)CCn1c2ccccc2n2c(=O)cc(N3CCNCC3)nc12`: the IC50 turned out to be 41 µM in test [1], 8 µM in test [2] and 36 µM in test [3].

With `O=c1cc(N2CCNCC2)nc2n(CCN3CCOCC3)c3ccccc3n12`, the IC50 in test [1] stood at 11 µM; in test [2], 15 µM; in test [3], 12 µM.

For the molecule `CCN(CC)c1cc(=O)nc2n(CC)c3ccccc3n12`, the figures for the concentration for half-maximal inhibition (IC50) in test [1], in test [2] and in test [3] were 415 µM, 75 µM and more than 1000 µM, respectively.

As to `CCN(CC)CCn1c2ccccc2n2c(=O)cc(N3CCNCC3)nc12`, the IC50 in test [1] came to 13 µM; in test [2], 13 µM; in test [3], 16 µM.

Take `O=c1cc(N2CCNCC2)nc2n(Cc3ccccn3)c3ccccc3n12`: the IC50 stood at 38 µM in test [1], 30 µM in test [2] and 19 µM in test [3].

With `O=c1cc(N2CCNCC2)nc2n(CCc3ccccc3)c3ccccc3n12`, the half-inhibitory concentration (IC50) in test [1] amounted to 75 µM; in test [2], 15 µM; in test [3], 53 µM.

As to `CC(C)n1c2ccccc2n2c(=O)cc(N3CCNCC3)nc12`, the IC50 in test [1] was 142 µM; in test [2] it was 77 µM; in test [3], 116 µM.

For `O=c1cc(N2CCNCC2)nc2n(CCN3CCCC3)c3ccccc3n12`, the figures for the half-inhibitory concentration (IC50) in test [1], in test [2] and in test [3] were 42 µM, 28 µM and 16 µM, respectively.
